Tests used:
A549 [1] = experiment: Inhibition of colony formation in human A549 cells incubated for 10 to 14 days by crystal violet staining based assay; format: functional, cell-based
Outline: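 A549 seeded 3000 cells/well, treated after 12 h at 0.5, 1 and 2 µM, grown 10–14 days, fixed in 4% paraformaldehyde for 15 min and stained with 0.1% crystal violet.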

HeLa [2] = experiment: Antiproliferative activity against human HeLa cells assessed as growth inhibition at 2 uM after 72 hrs by CCK-8 assay relative to control; format: functional; conditions: read-out: GI
A549 [3] = experiment: Induction of apoptosis in human A549 cells assessed as viable cells at 0.5 uM after 48 hrs by Annexin V-FITC/propidium iodide staining based flow cytometry (reference value: 98%); format: functional; conditions: A549, 48 h, read-out: Activity
Outline: (§1)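 A549 seeded 4×10⁶ cells/well, dosed after 12 h with compound at various concentrations, harvested after 48 h. Resuspended in annexin-binding buffer, stained with Annexin V-FITC and propidium iodide for 15 min in the dark, analysed by flow cytometry; means of three separate experiments.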

HCT-116 = experiment: Antiproliferative activity against human HCT116 cells assessed as growth inhibition at 8 uM after 72 hrs by CCK-8 assay relative to control; format: functional; conditions: HCT-116, 72 h, read-out: GI
[4] = Clearance in ICR mouse at 4 mg/kg, iv after 0.08 to 24 hrs by LC-MS/MS analysis; format: ADME, organism-based; conditions: in vivo
Outline: (§2)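 Male ICR mice (29.7~37.4 g), single iv dose 4 mg/kg in DMSO:40% SBE-β-CD 20:80 (v/v). Retro-orbital blood at 0.08–24 h into EDTA-K2 tubes; plasma protein-precipitated with acetonitrile containing internal standards, analysed by LC-MS/MS; n=3 per time point; noncompartmental analysis.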

A549 [5] = experiment: Cell cycle arrest in human A549 cells assessed as accumulation of cells at G0/G1 phase at 0.5 uM after 48 hrs by propidium iodide staining-based flow cytometry (reference value: 73.35%); format: functional
[6] = Half life in ICR mouse at 4 mg/kg, iv after 0.08 to 24 hrs by LC-MS/MS analysis; format: ADME, organism-based; conditions: in vivo; outline: as §2
A549 [7] = experiment: Cell cycle arrest in human A549 cells assessed as increase in accumulation of cells at G2/M phase after 48 hrs by propidium iodide staining-based flow cytometry; format: functional
[8] = Toxicity against nude Balb/c mouse xenografted with human A549 cells assessed as no change in body weight at 25 mg/kg, ip administered twice per day for 21 days and measured every 3 days during compound dosing; format: organism-based; conditions: in vivo
Outline: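 Female BALB/c nude mice, 5–6 weeks, implanted s.c. in right axilla with 3×10⁶ A549 cells; randomized at ~95 mm³ tumor volume, 4 per group. Dosed ip 25 mg/kg twice daily for 21 days; vehicle controls got DMA & 5% Solutol HS-15 (5:95). Tumor size (V=length×width²/2) and body weight measured every 3 days; TGI from volume change relative to control.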

A549 [9] = experiment: Cell cycle arrest in human A549 cells assessed as accumulation of cells at G2/M phase at 0.5 uM after 48 hrs by propidium iodide staining-based flow cytometry (reference value: 13.62%); format: functional
HeLa [10] = experiment: Antiproliferative activity against human HeLa cells assessed as decrease in cell viability after 72 hrs by CCK-8 assay; format: functional, cell-based
Outline: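 Cells grown to 70–85% confluence (A375, A549, HCT116 in RPMI1640; HeLa, SMMC7721 in DMEM; 10% FBS, 37 °C, 5% CO2), seeded 4000/well, dosed after 12 h across a concentration range, incubated 72 h, then CCK-8 for 1 h; absorbance at 450 nm. IC50 as mean ± SD of three separate experiments.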

A549 [11] = experiment: Induction of apoptosis in human A549 cells assessed as late apoptotic cells at 0.5 uM after 48 hrs by Annexin V-FITC/propidium iodide staining based flow cytometry (reference value: 0.637%); format: functional; outline: as §1

| clearance [4] [mL/min/kg] | half-life [6] [h] | IC50 (HeLa [10]) [µM] | SMILES | inhibition (A549 [1]) | inhibition of growth at 2 µM (HeLa [2]) [%] | viability at 0.5 µM (A549 [3]) [%] | inhibition of growth at 8 µM (HCT-116) [%] | Activity (A549 [5]) [%] | Activity (A549 [7]) | Activity [8] | Activity (A549 [9]) [%] | Activity (A549 [11]) [%] |
| --- | --- | --- | --- | --- | --- | --- | --- | --- | --- | --- | --- | --- |
| 90.1 | 2.24 | 2.39 | COc1ccc(SCc2ccc(C(=O)Nc3ccccc3N)cc2)cc1 | Dose-dependent effect | 35 | 66 | 90.1 | 64.38 | Dose-dependent effect | Non-Toxic | 18.07 | 15 |
| 76.3 | 2.59 | 3.8 | CCc1ccc(SCc2ccc(C(=O)Nc3ccccc3N)cc2)cc1 | Dose-dependent effect | 30.8 | 80.8 | 79.1 | 33.89 | Dose-dependent effect | Non-Toxic | 53.55 | 7.08 |

— ChEMBL document CHEMBL4396885, “Thioether-based 2-aminobenzamide derivatives: Novel HDAC inhibitors with potent in vitro and in vivo antitumor activity” (Eur J Med Chem, 2019)
